PubChem BioAssay
Records with an inconclusive call do not appear.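 The calls were made as follows, unless noted: active = inhibition over a set limit, the all-compound mean plus 3 SD, in both replicate runs; inconclusive = over that limit in just one replicate run; inactive = at or under that limit in both runs.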

Key:
[1] = OD615 S. cerevisiae growth inhibition, permissive medium, pilot counter-assay, permissive growth control for S. cerevisiae lifespan shortening project (AID 705;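 active = growth inhibition above 25% in both replicates, a cutoff set 3 SD above the mean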); conditions: OD615, 24 h, at 10 µM, stronger effect = higher value
Outline: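 Timing: 24 h exposure, 30 °C / Material: Saccharomyces cerevisiae strain carrying genetically modified DeaD replicative-lifespan system / Signal: OD at 615 nm / Compound: 10 µM single dose, 0.25% DMSO / Medium: SC raffinose/galactose permissive medium / Evaluation: reduction in yeast growth (OD615)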

[2] = Restrictive medium S. cerevisiae growth inhibition, OD615, pilot screen of yeast lifespan reduction project, restrictive growth control (AID 706;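 active = growth inhibition above a set limit, 3 SD over mean compound inhibition, in both replicates, cut at about 43% in these data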;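 also: modified DeaD lifespan yeast strain shifted to restrictive glucose medium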); conditions: OD615, 48 h, at 10 µM, stronger effect = higher value
Outline: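 System: Engineered S. cerevisiae DeaD strain | Detection: OD615 | Buffer or medium: CSMM-D glucose medium | Doses: 10 µM compound, 0.25% DMSO | Timing: 4 h pre-growth plus 48 h compound exposure, 30 °C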

[3] = viability gain of MRP-1-high H69AR cells under doxorubicin, pilot screen, MRP-1 activator project, CellTiter-Glo, duplicate (AID 807;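 active = viability increase at or above a cutoff of the median across tested compounds plus 3 SD, cut at about 8.5% in these data, passing the limit was not always enough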;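 also: compound pretreatment 18-22 h then 72 h combined with doxorubicin; 0% = doxorubicin alone and 100% = vehicle without doxorubicin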); conditions: H69AR viability with doxorubicin, CellTiter-Glo luminescence; at 10 µM; stronger effect = higher value
[4] = growth suppression of beta-catenin knockout HCT116, pilot screen, human colon tumor cells (AID 823;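 active = cell viability at or below a set limit in both duplicate runs, the limit being the all-compound median minus 4 SD, cut at about 23% in these data, passing the limit was not always enough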;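 also: 0% = wells killed by 20 µM Hyamine and 100% = untreated DMSO cell wells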); conditions: CellTiter-Glo, 60 h, at 10 µM, stronger effect = lower value
[5] = growth suppression of PTEN-deleted HCT116, pilot screen, cell-based, HCT116 clonal line, CellTiter-Glo (AID 824;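 active = viability at or below 27.92% in each of two runs, the all-compound median minus 4 SD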;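 also: 0% = 20 µM Hyamine control and 100% = vehicle cell control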); conditions: 60 h, at 10 µM, stronger effect = lower value
[6] = inhibitors of the yeast RAM network, pilot screen, dse1pr::URA3 reporter, 5-FOA selection (AID 869);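 also: 0% = DMSO wells with no growth and 100% = 10 µM 1-NA-PP1 with full growth; RAM network block rescues cells from 5-FOA so hits raise OD615 growth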; conditions: S. cerevisiae dse1pr::URA3 5-FOA growth, OD615, 2 d, at 10 µM, stronger effect = higher value
[7] = RAM signaling pathway blockade in yeast – S. cerevisiae, Pdr1DBD-CYC8 efflux-inhibited sensitized strain, primary screen (AID 1298;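 active = RAM network inhibition above 8.4% in each of two replicates, 3 SD over the compound average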;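 also: 0% = DMSO untreated cells without growth and 100% = 10 µM 1-NA-PP1 full growth; higher means more yeast growth rescued from 5-FOA killing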); conditions: S. cerevisiae cbk1-as DSE1-URA3 strain, 5-FOA growth OD615, 2 d; at 50 µM; stronger effect = higher value

Cc1cc(OCC(=O)OC(C)(C)C)c2c3c(c(=O)oc2c1)CCC3
inactive: growth inhibition [1] -8.29% | growth inhibition [2] -17% | viability increase [3] -2.71% | viability [4] 88.2% | viability [5] 85.6% | inhibition [6] 2.17% | RAM network inhibition [7] 5.46%

Cc1ccc2cccc(OC(=O)N(C)c3ccccc3)c2n1
inactive: growth inhibition [1] -4.06% | growth inhibition [2] -4.96% | viability increase [3] -0.64% | viability [4] 95.5% | viability [5] 87.5% | inhibition [6] 1.67% | RAM network inhibition [7] 1.8%

CN1C(=O)C(Cc2cccs2)C(=O)N(C)C1=O
inactive: growth inhibition [1] -5.75% | growth inhibition [2] -4.64% | viability increase [3] 0% | viability [4] 100% | viability [5] 98.9% | inhibition [6] 0.795% | RAM network inhibition [7] 4.94%

CC1CCCCN1CC(=O)c1ccc2cc[nH]c2c1 (centres undefined)
inactive: growth inhibition [1] -4.76% | growth inhibition [2] 3.28% | viability increase [3] -2.48% | viability [4] 98.1% | viability [5] 89.4% | inhibition [6] 1.31% | RAM network inhibition [7] 2.76%

CC12CNCC(C)(CNC1)C2O (centres undefined)
inactive: growth inhibition [1] 7.96% | growth inhibition [2] -2.77% | viability increase [3] -0.15% | viability [4] 97.5% | viability [5] 99.8% | inhibition [6] 1.12% | RAM network inhibition [7] 2.1%

Cn1c(O)c(C=NCCOc2ccc(Cl)cc2)c(=O)n(C)c1=O
inactive: growth inhibition [1] 4% | growth inhibition [2] 0.245% | viability increase [3] 2.29% | viability [4] 93.2% | viability [5] 93.7% | inhibition [6] 1.06% | RAM network inhibition [7] 4.1%

COc1cc(CN2CC3CC(C2)c2cccc(=O)n2C3)cc(OC)c1OC (centres undefined)
inactive: growth inhibition [1] -11.8% | growth inhibition [2] -4.6% | viability increase [3] -2.25% | viability [4] 104% | viability [5] 109% | inhibition [6] 2.42% | RAM network inhibition [7] 0.85%
